Laboratory results as given in ChEMBL document CHEMBL3044653, “Synthesis and herbicidal activity of 2-(substituted phenoxyacetoxy)alkyl-5,5-dimethyl-1,3,2-dioxaphosphinan-2-one” (J Agric Food Chem, 2012).

Key:
[1] = system: Digitaria sanguinalis; assay: Post-emergence herbicidal activity against Digitaria sanguinalis (hairy crabgrass) assessed as inhibition at 150 g/hectare treated at one-leaf stage by green house assay; format: functional
Method in brief: (§1)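 Monocot weeds were sprayed postemergence in the greenhouse at the one-leaf stage with diluted formulation solutions. Primary dose was 150 g ai/ha, with follow-up doses of 75 and 37.5 g ai/ha for selected compounds. Activity is scored as percent herbicidal damage compared with an untreated control.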

[2] = system: Echinochloa crus-galli; assay: Post-emergence herbicidal activity against Echinochloa crus-galli (barnyard grass) assessed as inhibition at 75 g/hectare treated at one-leaf stage by green house assay; format: functional; method in brief: as §1
[3] = system: Triticum aestivum; assay: Toxicity in Triticum aestivum (wheat) plant assessed as inhibition at 150 g/hectare; format: organism-based; conditions: in vivo
Method in brief: (§2)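 For crop selectivity, conventional crop varieties were planted in 12 cm diameter plots and given a postemergence treatment at 150 g ai/ha. Injury was scored as percent inhibition, with 0–10% classed as safe to the crop.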

[4] = system: Abutilon theophrasti; assay: Post-emergence herbicidal activity against Abutilon theophrasti (velvetleaf) assessed as inhibition at 150 g/hectare treated at two-leaf stage by green house assay; format: functional
Method in brief: (§3)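 Greenhouse postemergence spray of diluted formulation solutions onto broadleaf weeds at the two-leaf stage. Primary screen at 150 g ai/ha, with selected compounds retested at 75 and 37.5 g ai/ha. Abutilon was tested at 150 g ai/ha only. Read-out is percent herbicidal damage relative to an untreated control.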

[5] = system: Eclipta prostrata; assay: Post-emergence herbicidal activity against Eclipta prostrata assessed as inhibition at 150 g/hectare treated at two-leaf stage by green house assay; format: functional; method in brief: as §3
[6] = system: Echinochloa crus-galli; assay: Post-emergence herbicidal activity against Echinochloa crus-galli (barnyard grass) assessed as inhibition at 37.5 g/hectare treated at one-leaf stage by green house assay; format: functional; method in brief: as §1
[7] = system: Brassica juncea; assay: Post-emergence herbicidal activity against Brassica juncea assessed as inhibition at 150 g/hectare treated at two-leaf stage by green house assay; format: functional; method in brief: as §3
[8] = system: Oryza sativa; assay: Toxicity in Oryza sativa (rice) plant assessed as inhibition at 150 g/hectare; format: organism-based; conditions: in vivo; method in brief: as §2
[9] = system: Setaria viridis; assay: Post-emergence herbicidal activity against Setaria viridis (green foxtail) assessed as inhibition at 75 g/hectare treated at one-leaf stage by green house assay; format: functional; method in brief: as §1
[10] = system: Amaranthus retroflexus; assay: Post-emergence herbicidal activity against Amaranthus retroflexus assessed as inhibition at 150 g/hectare treated at two-leaf stage by green house assay; format: functional; method in brief: as §3
[11] = system: Echinochloa crus-galli; assay: Post-emergence herbicidal activity against Echinochloa crus-galli (barnyard grass) assessed as inhibition at 150 g/hectare treated at one-leaf stage by green house assay; format: functional; method in brief: as §1
[12] = system: Zea mays; assay: Toxicity in Zea mays (maize) plant assessed as inhibition at 150 g/hectare; format: organism-based; conditions: in vivo; method in brief: as §2
[13] = system: Setaria viridis; assay: Post-emergence herbicidal activity against Setaria viridis (green foxtail) assessed as inhibition at 37.5 g/hectare treated at one-leaf stage by green house assay; format: functional; method in brief: as §1
[14] = system: Glycine max; assay: Toxicity in Glycine max (soybean) plant assessed as inhibition at 150 g/hectare; format: organism-based; conditions: in vivo; method in brief: as §2
[15] = system: Amaranthus retroflexus; assay: Post-emergence herbicidal activity against Amaranthus retroflexus assessed as inhibition at 37.5 g/hectare treated at two-leaf stage by green house assay; format: functional; method in brief: as §3
[16] = system: Brassica napus; assay: Toxicity in Brassica napus (oilseed rape) assessed as inhibition at 150 g/hectare; format: functional; method in brief: as §2
[17] = system: Eclipta prostrata; assay: Post-emergence herbicidal activity against Eclipta prostrata assessed as inhibition at 37.5 g/hectare treated at two-leaf stage by green house assay; format: functional; method in brief: as §3
[18] = system: Brassica juncea; assay: Post-emergence herbicidal activity against Brassica juncea assessed as inhibition at 75 g/hectare treated at two-leaf stage by green house assay; format: functional; method in brief: as §3
[19] = system: Brassica juncea; assay: Post-emergence herbicidal activity against Brassica juncea assessed as inhibition at 37.5 g/hectare treated at two-leaf stage by green house assay; format: functional; method in brief: as §3
[20] = system: Setaria viridis; assay: Post-emergence herbicidal activity against Setaria viridis (green foxtail) assessed as inhibition at 150 g/hectare treated at one-leaf stage by green house assay; format: functional; method in brief: as §1
[21] = system: Digitaria sanguinalis; assay: Post-emergence herbicidal activity against Digitaria sanguinalis (hairy crabgrass) assessed as inhibition at 75 g/hectare treated at one-leaf stage by green house assay; format: functional; method in brief: as §1
[22] = system: Gossypium hirsutum; assay: Toxicity in Gossypium hirsutum (cotton) plant assessed as inhibition at 150 g/hectare; format: organism-based; conditions: in vivo; method in brief: as §2
[23] = system: Amaranthus retroflexus; assay: Post-emergence herbicidal activity against Amaranthus retroflexus assessed as inhibition at 75 g/hectare treated at two-leaf stage by green house assay; format: functional; method in brief: as §3
[24] = system: Digitaria sanguinalis; assay: Post-emergence herbicidal activity against Digitaria sanguinalis (hairy crabgrass) assessed as inhibition at 37.5 g/hectare treated at one-leaf stage by green house assay; format: functional; method in brief: as §1
[25] = system: Eclipta prostrata; assay: Post-emergence herbicidal activity against Eclipta prostrata assessed as inhibition at 75 g/hectare treated at two-leaf stage by green house assay; format: functional; method in brief: as §3

For CC1(C)COP(=O)(C(OC(=O)COc2ccc(Cl)cc2Cl)c2ccccc2)OC1 (stereo not given), the inhibition at 150 g/ha [1] was 0%, the inhibition at 75 g/ha [2] was 0% and the “inhibition (INH)” value [3] was 10%. It also gave an inhibition at 150 g/ha [4] of 98%, an inhibition at 150 g/ha [5] of 80% and an inhibition at 37.5 g/ha [6] of 0%. The inhibition at 150 g/ha [7] was 100%, the “inhibition (INH)” value [8] was 10% and the inhibition at 75 g/ha [9] was 0%. The inhibition at 150 g/ha [10] was 90%, the inhibition at 150 g/ha [11] was 0% and the “inhibition (INH)” value [12] was 0%. The inhibition at 37.5 g/ha [13] was 0%, the “inhibition (INH)” value [14] was 30% and the inhibition at 37.5 g/ha [15] was 50%. It also gave an inhibition at 150 g/ha [16] of 40%, an inhibition at 37.5 g/ha [17] of 50% and an inhibition at 75 g/ha [18] of 95%. It also gave an inhibition at 37.5 g/ha [19] of 90%, an inhibition at 150 g/ha [20] of 0% and an inhibition at 75 g/ha [21] of 0%. The “inhibition (INH)” value [22] was 40%, the inhibition at 75 g/ha [23] was 80% and the inhibition at 37.5 g/ha [24] was 0%. For the same compound, the inhibition at 75 g/ha [25] was 55%.

With CC(C)C(OC(=O)COc1ccc(Cl)cc1Cl)P1(=O)OCC(C)(C)CO1 (stereo not given) the inhibition at 150 g/ha [1] was 0%, the inhibition at 75 g/ha [2] was 0% and the “inhibition (INH)” value [3] was 10%. The inhibition at 150 g/ha [4] was 95%, the inhibition at 150 g/ha [5] was 75% and the inhibition at 37.5 g/ha [6] was 0%. The inhibition at 150 g/ha [7] was 100%, the “inhibition (INH)” value [8] was 20% and the inhibition at 75 g/ha [9] was 0%. For the same compound, the inhibition at 150 g/ha [10] was 85%, the inhibition at 150 g/ha [11] was 0% and the “inhibition (INH)” value [12] was 0%. The inhibition at 37.5 g/ha [13] was 0%, the “inhibition (INH)” value [14] was 30% and the inhibition at 37.5 g/ha [15] was 30%. For the same compound, the inhibition at 150 g/ha [16] was 50%, the inhibition at 37.5 g/ha [17] was 30% and the inhibition at 75 g/ha [18] was 100%. The inhibition at 37.5 g/ha [19] was 90%, the inhibition at 150 g/ha [20] was 0% and the inhibition at 75 g/ha [21] was 0%. The “inhibition (INH)” value [22] was 20%, the inhibition at 75 g/ha [23] was 80% and the inhibition at 37.5 g/ha [24] was 0%. For the same compound, the inhibition at 75 g/ha [25] was 35%.

For CC1(C)COP(=O)(C(OC(=O)COc2ccc(Cl)cc2Cl)c2ccc(Cl)cc2Cl)OC1 (stereo not given), the inhibition at 150 g/ha [1] was 0%, the inhibition at 75 g/ha [2] was 0% and the “inhibition (INH)” value [3] was 0%. For the same compound, the inhibition at 150 g/ha [4] was 95%, the inhibition at 150 g/ha [5] was 70% and the inhibition at 37.5 g/ha [6] was 0%. The inhibition at 150 g/ha [7] was 100%, the “inhibition (INH)” value [8] was 10% and the inhibition at 75 g/ha [9] was 0%. The inhibition at 150 g/ha [10] was 80%, the inhibition at 150 g/ha [11] was 0% and the “inhibition (INH)” value [12] was 10%. For the same compound, the inhibition at 37.5 g/ha [13] was 0%, the “inhibition (INH)” value [14] was 30% and the inhibition at 37.5 g/ha [15] was 20%. The inhibition at 150 g/ha [16] was 40%, the inhibition at 37.5 g/ha [17] was 30% and the inhibition at 75 g/ha [18] was 55%. For the same compound, the inhibition at 37.5 g/ha [19] was 50%, the inhibition at 150 g/ha [20] was 0% and the inhibition at 75 g/ha [21] was 0%. The “inhibition (INH)” value [22] was 20%, the inhibition at 75 g/ha [23] was 20% and the inhibition at 37.5 g/ha [24] was 0%. The inhibition at 75 g/ha [25] was 34%.
